Our source for the Ki and Kb values is ChEMBL document CHEMBL1132476, “Design and synthesis of novel alpha(1)(a) adrenoceptor-selective antagonists. 1. Structure-activity relationship in dihydropyrimidinones” (J Med Chem, 1999).

By pKi is commonly meant −log10 of the Ki, conventionally taken in molar units. A low value points to a high Ki. Broadly, the Kb is the affinity of an antagonist, worked out from how it opposes an agonist. A lower Kb goes with higher antagonist affinity.

In test [1] the target is T1, Alpha-1D adrenergic receptor (Homo sapiens, UniProt P25100).
T1 sequence (P25100 whole entry): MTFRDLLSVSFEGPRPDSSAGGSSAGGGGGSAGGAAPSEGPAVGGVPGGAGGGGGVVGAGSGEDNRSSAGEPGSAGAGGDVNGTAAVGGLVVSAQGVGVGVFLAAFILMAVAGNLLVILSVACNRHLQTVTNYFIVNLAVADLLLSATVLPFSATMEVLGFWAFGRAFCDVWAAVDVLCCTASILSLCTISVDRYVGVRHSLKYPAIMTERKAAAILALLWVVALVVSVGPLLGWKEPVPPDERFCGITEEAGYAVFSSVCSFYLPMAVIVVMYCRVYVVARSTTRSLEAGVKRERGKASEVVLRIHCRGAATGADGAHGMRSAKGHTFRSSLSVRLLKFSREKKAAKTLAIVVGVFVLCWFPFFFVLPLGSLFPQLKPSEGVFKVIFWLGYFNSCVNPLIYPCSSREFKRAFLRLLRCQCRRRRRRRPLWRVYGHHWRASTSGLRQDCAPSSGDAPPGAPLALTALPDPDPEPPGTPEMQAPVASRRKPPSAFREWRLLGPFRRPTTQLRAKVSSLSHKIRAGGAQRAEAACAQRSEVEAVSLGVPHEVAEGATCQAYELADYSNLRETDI
The test can be described thus: In vitro binding affinity against Alpha-1D adrenergic receptor of cloned human receptor.

Test [2] has as its target T2, Alpha-1A adrenergic receptor (Homo sapiens, UniProt P35348).
T2 sequence (P35348 whole entry): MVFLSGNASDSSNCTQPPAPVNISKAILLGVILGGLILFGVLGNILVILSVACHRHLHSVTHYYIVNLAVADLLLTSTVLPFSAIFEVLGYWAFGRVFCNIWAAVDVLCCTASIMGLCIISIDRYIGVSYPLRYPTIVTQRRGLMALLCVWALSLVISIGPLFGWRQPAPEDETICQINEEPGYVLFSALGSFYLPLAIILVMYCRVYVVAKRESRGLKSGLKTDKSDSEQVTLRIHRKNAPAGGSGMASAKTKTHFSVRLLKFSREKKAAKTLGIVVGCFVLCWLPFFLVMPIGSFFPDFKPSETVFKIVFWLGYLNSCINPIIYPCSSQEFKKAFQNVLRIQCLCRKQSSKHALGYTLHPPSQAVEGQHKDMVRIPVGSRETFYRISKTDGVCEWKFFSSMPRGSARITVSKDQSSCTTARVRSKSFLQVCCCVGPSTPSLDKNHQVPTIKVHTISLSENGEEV
The test can be described thus: In vitro binding affinity against Alpha-1A adrenergic receptor of cloned human receptor.

Test [3] concerns the target T3, Alpha-1B adrenergic receptor (Homo sapiens, UniProt P35368).
T3 sequence (P35368 whole entry): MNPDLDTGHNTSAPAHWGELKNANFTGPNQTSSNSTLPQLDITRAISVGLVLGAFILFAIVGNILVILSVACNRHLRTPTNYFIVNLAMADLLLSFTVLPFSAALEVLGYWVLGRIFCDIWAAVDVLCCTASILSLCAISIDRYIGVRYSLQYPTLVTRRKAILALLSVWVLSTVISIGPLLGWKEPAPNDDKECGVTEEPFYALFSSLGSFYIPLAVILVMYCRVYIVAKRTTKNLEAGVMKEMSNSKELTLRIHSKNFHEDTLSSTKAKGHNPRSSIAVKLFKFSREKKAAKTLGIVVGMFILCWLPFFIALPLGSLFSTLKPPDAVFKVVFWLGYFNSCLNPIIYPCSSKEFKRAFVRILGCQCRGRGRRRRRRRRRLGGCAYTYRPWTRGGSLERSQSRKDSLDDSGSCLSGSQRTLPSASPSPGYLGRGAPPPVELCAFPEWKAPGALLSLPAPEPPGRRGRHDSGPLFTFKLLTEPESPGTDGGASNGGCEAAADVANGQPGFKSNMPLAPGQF
The test is described as follows: In vitro binding affinity against Alpha-1B adrenergic receptor of cloned human receptor.

The next test is filed under the species Canis familiaris. The test can be described thus: Antagonism against phenylephrine induced contractions in isolated prostate tissue of dog. It is filed as functional, Canis lupus familiaris, Prostate gland. In short, it runs like this: (§1)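 Isolated prostate strips (rat or dog) contracted with phenylephrine as agonist. Antagonist potency is expressed as Kb, derived from the shift in the agonist response by a previously published method.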

The species entered for another test is Rattus norvegicus. The test is described as follows: Antagonism against phenylephrine induced contractions in isolated prostate tissue of rat. The test is classed as functional, Prostate gland. A digest of the protocol: as §1
For another test, the species on record is Homo sapiens. The test is described as follows: Antagonism against phenylephrine induced contractions in isolated prostate tissue of human. It is filed as functional. Conditions: Prostate gland.
Test [4] has as its target T4, Alpha-1A adrenergic receptor (Rattus norvegicus, UniProt P43140).
T4 sequence (P43140 whole entry): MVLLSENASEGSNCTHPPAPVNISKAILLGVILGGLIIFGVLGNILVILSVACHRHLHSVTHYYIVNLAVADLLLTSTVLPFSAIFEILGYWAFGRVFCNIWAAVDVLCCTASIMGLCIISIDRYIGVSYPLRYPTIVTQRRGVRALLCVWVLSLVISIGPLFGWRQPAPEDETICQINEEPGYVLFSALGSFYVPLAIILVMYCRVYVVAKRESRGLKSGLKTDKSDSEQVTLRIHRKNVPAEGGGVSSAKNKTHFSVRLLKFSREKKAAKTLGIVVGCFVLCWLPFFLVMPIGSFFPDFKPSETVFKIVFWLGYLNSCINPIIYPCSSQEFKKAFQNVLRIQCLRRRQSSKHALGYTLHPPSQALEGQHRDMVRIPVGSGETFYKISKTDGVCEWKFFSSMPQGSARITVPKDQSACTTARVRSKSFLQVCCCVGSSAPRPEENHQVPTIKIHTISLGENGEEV
The test is described as follows: In vitro binding affinity against Alpha-1A adrenergic receptor in isolated prostate tissue of rat. It is filed as tissue-based, Prostate gland.

Molecules are shown by their SMILES. pKi: −log10 of the molar value. Values joined by “and” are separate entries in the source; they are usually repeats but may differ in a detail not shown here. Equal entries are not always repeated.

For the molecule `COC(=O)C1=C(C)NC(=O)N(C(=O)NCCCN2CCC(C(=O)OC)(c3ccccc3)CC2)C1c1ccc([N+](=O)[O-])cc1` (centres undefined), the pKi in test [1] was 6.74 and 7.00 and 7.10; in test [2], 9.40 and 9.30 and 8.68; in test [3] it was 7.09 and 7.55 and 7.72.
In the case of `COC(=O)C1=C(C)NC(=O)N(C(=O)NCCCN2CCC(c3ccccc3)(c3ccccc3)CC2)C1c1ccc([N+](=O)[O-])cc1` (centres undefined), the pKi in test [1] is 6.92; in test [2], 8.30; in test [3], 7.57.
As to `COC(=O)C1=C(C)NC(=O)N(C(=O)NCCCN2CCC(C(=O)OC)(c3ccccc3)CC2)C1c1ccc(C)cc1` (centres undefined), the values for the pKi in test [1], in test [2] and in test [3] were 6.66, 8.10 and 7.11, respectively.
For the molecule `CCC1=C(C(=O)OC)C(c2ccc([N+](=O)[O-])cc2)N(C(=O)NCCCN2CCC(C(=O)OC)(c3ccccc3)CC2)C(=O)N1` (centres undefined), the pKi in test [1] is 7.06; in test [2], 9.10; in test [3] it was 7.43.
As for `COC(=O)C1=C(C)NC(=O)N(C(=O)NCCCN2CCC(C(=O)OC)(c3ccccc3)CC2)C1c1ccc(F)cc1F` (centres undefined), the pKi in test [1] is 6.74; in test [2], 9.70; in test [3], 7.06.
In the case of `COC(=O)C1=C(C)NC(=O)N(C(=O)NCCCN2CCC(C(=O)OC)(c3ccccc3)CC2)C1c1cccc(F)c1` (centres undefined), the results for the negative-log Ki (pKi) in test [1], in test [2] and in test [3] were 6.82, 8.82 and 7.17, respectively.
For `CCOC(=O)C1=C(C)NC(=O)N(C(=O)NCCCN2CCC(C(=O)OC)(c3ccccc3)CC2)C1c1ccc([N+](=O)[O-])cc1` (centres undefined), the figures for the pKi in test [1], in test [2] and in test [3] were 7.04, 9.52 and 7.82, respectively.
As for `COC(=O)C1=C(C)NC(=O)N(C(=O)NCCCN2CCC(C(=O)OC)(c3ccccc3)CC2)C1c1cccc(Cl)c1` (centres undefined), the pKi in test [1] was 6.74; in test [2] it was 8.96; in test [3], 7.30.
The matching figures for `CNC(=O)C1=C(C)NC(=O)N(C(=O)NCCCN2CCC(C(=O)OC)(c3ccccc3)CC2)C1c1ccc([N+](=O)[O-])cc1` (centres undefined): 6.57, 8.68 and 7.00.
Consider `COC(=O)C1=C(C)NC(=O)N(C(=O)NCCCN2CCC(C(=O)OC)(c3ccccc3)CC2)C1c1ccc2nonc2c1` (centres undefined), for which the figures for the pKi in test [1], in test [2] and in test [3] were 7.03, 10.00 and 7.57, respectively.
`COC(=O)C1(c2ccccc2)CCN(CCCNC(=O)N2C(=O)NC(C)=C(C(N)=O)C2c2ccc([N+](=O)[O-])cc2)CC1` (centres undefined): the pKi in test [1] is 6.85; in test [2], 9.15; in test [3], 7.00.
The matching figures for `COC(=O)C1=C(C)NC(=O)N(C(=O)NCCCN2CCC(C(=O)OC)(c3ccccc3)CC2)C1c1ccc(Cl)cc1` (centres undefined): 6.77, 8.35 and 7.32.
The matching figures for `COC(=O)C1=C(C)NC(=O)N(C(=O)NCCCN2CCC(C(=O)OC)(c3ccccc3)CC2)C1c1ccc(F)cc1` (centres undefined): 6.74, 8.92 and 7.11.
With `CCC1=C(C(N)=O)C(c2ccc([N+](=O)[O-])cc2)N(C(=O)NCCCN2CCC(C(=O)OC)(c3ccccc3)CC2)C(=O)N1` (centres undefined), the values for the Kb in the test filed under Canis familiaris, in the test filed under Rattus norvegicus and in the test filed under Homo sapiens were 0.85 nM, 2 nM and 0.04 nM, respectively. This molecule also gave a pKi in test [4] of 9.24.
As for `COC(=O)C1=C(C)NC(=O)N(C(=O)NCCCN2CCC(C(=O)OC)(c3ccccc3)CC2)C1c1cccc(C)c1` (centres undefined), the pKi in test [1] was 6.49; in test [2], 8.74; in test [3], 6.96.
On to `COC(=O)C1(c2ccccc2)CCN(CCCNC(=O)N2C(=O)NC(C)=C(C(=O)O)C2c2ccc([N+](=O)[O-])cc2)CC1` (centres undefined), for which the values for the pKi in test [1], in test [2] and in test [3] were 5.59, 8.00 and 5.80, respectively.
On to `CCC1=C(C(N)=O)C(c2ccc(F)cc2F)N(C(=O)NCCCN2CCC(C(=O)OC)(c3ccccc3)CC2)C(=O)N1` (centres undefined), for which the negative logarithm of the Ki (pKi) is 6.36 in test [1] and 6.47 in test [3].
Take `CCC1=C(C(=O)NC)C(c2ccc([N+](=O)[O-])cc2)N(C(=O)NCCCN2CCC(C(=O)OC)(c3ccccc3)CC2)C(=O)N1` (centres undefined): the pKi in test [1] is 6.40; in test [2], 8.92; in test [3], 6.86.
